Reference: ChEMBL document CHEMBL5120934, “Development of Urea-Bond-Containing Michael Acceptors as Antitrypanosomal Agents Targeting Rhodesain” (ACS Med Chem Lett, 2022)

Columns and labels:
[1] = molecular target: Rhodesain (Trypanosoma brucei rhodesiense) (UniProt Q95PM0); assay: Inhibition of Trypanosoma brucei rhodesiense rhodesain at 0.1 uM using Cbz-Phe-Arg-AMC as fluorogenic substrate measured for 10 mins every 30 seconds by fluorescence microplate reader assay
Outline: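 Single-concentration fluorogenic screen against rhodesain with the substrate Cbz-Phe-Arg-AMC, each compound at 0.1 μM. DMSO served as the negative control and E-64 as the positive control. The read-out was percentage inhibition.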

[2] = molecular target: Replicase polyprotein 1ab (Severe acute respiratory syndrome coronavirus 2) (UniProt P0DTD1); assay: Inhibition of C-terminal His-tagged SARS-CoV-2 MPro expressed in Escherichia coli BL21(DE3) at 100 uM using Dabcyl-KTSAVLQSGFRKME-Edans as fluorogenic substrate incubated for 10 mins by FRET assay
Outline: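 Single-concentration preliminary screen of viral main protease at 100 μM. Read-out is percentage inhibition of protease activity. No follow-up dilution series or mode-of-inhibition kinetics were run.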

[3] = molecular target: Rhodesain (Trypanosoma brucei rhodesiense) (UniProt Q95PM0); assay: Binding affinity to recombinant Trypanosoma brucei rhodesiense rhodesain assessed as Kinact using Cbz-Phe-Arg-AMC as fluorogenic substrate measured for 10 mins every 30 seconds by fluorescence microplate reader assay
Outline: (§1)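 Rhodesain activity was followed fluorogenically with the substrate Cbz-Phe-Arg-AMC. Inhibitors were serially diluted and assayed down to the concentration giving minimal inhibition. Irreversible inhibition was characterized by Ki and kinact (the rate of covalent E-I complex formation), and k2nd was calculated as kinact/Ki.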

[4] = molecular target: Rhodesain (Trypanosoma brucei rhodesiense) (UniProt Q95PM0); assay: Binding affinity to recombinant Trypanosoma brucei rhodesiense rhodesain assessed as binding constant measured at second inhibition step using Cbz-Phe-Arg-AMC as fluorogenic substrate measured for 10 mins every 30 seconds by fluorescence microplate reader assay; outline: as §1
[5] = molecular target: Rhodesain (Trypanosoma brucei rhodesiense) (UniProt Q95PM0); assay: Inhibition of Trypanosoma brucei rhodesiense rhodesain expressed in pichia pastoris assessed as binding constant measured at second inhibition step using Z-Phe-Arg-N-methylcoumarin as substrate by fluorometric assay
[6] = system: Trypanosoma brucei; assay: Antitrypanosomal activity against bloodstream form of Trypanosoma brucei; assay type: functional; details: read-out: ED50 (the source's name)

Sequence of Rhodesain (Trypanosoma brucei rhodesiense) (Q95PM0 1-450): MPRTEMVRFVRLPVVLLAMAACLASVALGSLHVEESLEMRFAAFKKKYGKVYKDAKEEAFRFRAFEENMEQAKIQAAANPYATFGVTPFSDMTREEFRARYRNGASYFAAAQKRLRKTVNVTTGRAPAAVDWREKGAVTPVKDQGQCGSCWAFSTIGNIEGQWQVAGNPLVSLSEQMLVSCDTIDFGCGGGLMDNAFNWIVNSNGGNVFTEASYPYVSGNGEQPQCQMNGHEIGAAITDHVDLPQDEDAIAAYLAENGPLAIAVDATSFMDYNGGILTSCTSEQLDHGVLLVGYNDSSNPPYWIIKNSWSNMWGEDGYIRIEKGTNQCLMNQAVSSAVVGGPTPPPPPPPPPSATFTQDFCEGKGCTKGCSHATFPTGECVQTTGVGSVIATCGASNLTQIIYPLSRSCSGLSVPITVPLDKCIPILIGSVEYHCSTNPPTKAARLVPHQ

| Compound | inhibition [1] | inhibition [2] | Kinact [3] | K [4] | K [5] | EC50 [6] |
| --- | --- | --- | --- | --- | --- | --- |
| CC(=O)/C=C/[C@H](CCc1ccccc1)NC(=O)[C@H](Cc1ccccc1)NC(=O)Nc1ccc(Cl)cc1C | > 80% | 33% | 0.0053 min⁻¹ | 14700 10^3/M/min |  |  |
| CC(=O)/C=C/[C@H](CCc1ccccc1)NC(=O)[C@H](Cc1ccccc1)NC(=O)Nc1ccc(Cl)cc1 | > 80% | 33% | 0.0023 min⁻¹ |  |  |  |
| COc1ccc(NC(=O)N[C@@H](Cc2ccccc2)C(=O)N[C@H](/C=C/C(C)=O)CCc2ccccc2)cc1 | > 80% | 33% | 0.0059 min⁻¹ |  |  |  |
| CC(=O)/C=C/[C@H](CCc1ccccc1)NC(=O)[C@H](Cc1ccccc1)NC(=O)Nc1ccc(C)cc1 | > 80% | 33% | 0.0023 min⁻¹ | 10400 10^3/M/min |  |  |
| CC(=O)/C=C/[C@H](CCc1ccccc1)NC(=O)[C@H](Cc1ccccc1)NC(=O)Nc1cccc2ccccc12 | > 80% | 33% | 0.0084 min⁻¹ |  |  |  |
| CC(=O)/C=C/[C@H](CCc1ccccc1)NC(=O)[C@H](Cc1ccccc1)NC(=O)Nc1ccccc1 | > 80% | 33% | 0.0021 min⁻¹ | 16700 10^3/M/min |  |  |
| CN1CCN(C(=O)N[C@@H](Cc2ccccc2)C(=O)N[C@H](/C=C/S(=O)(=O)c2ccccc2)CCc2ccccc2)CC1 [K-777] |  |  |  |  | 9000 10^3/M/min | 900 nM |
| CC(=O)/C=C/[C@H](CCc1ccccc1)NC(=O)[C@H](CC(C)C)NC(=O)Nc1ccc(Cl)cc1C |  |  | 0.0123 min⁻¹ | 14000 10^3/M/min |  |  |
| CC(=O)/C=C/[C@H](CCc1ccccc1)NC(=O)[C@H](Cc1ccccc1)NC(=O)Nc1c(F)cccc1F | > 80% | 33% | 0.0022 min⁻¹ |  |  |  |
| CC(=O)/C=C/[C@H](CCc1ccccc1)NC(=O)[C@H](CC(C)C)NC(=O)Nc1ccc(C)cc1 |  |  | 0.0042 min⁻¹ | 10400 10^3/M/min |  |  |
| CC(=O)/C=C/[C@H](CCc1ccccc1)NC(=O)[C@H](Cc1ccccc1)NC(=O)Nc1ccc(Cl)cc1C(F)(F)F | > 80% | 33% | 0.006 min⁻¹ |  |  |  |
| CC(=O)/C=C/[C@H](CCc1ccccc1)NC(=O)[C@H](Cc1ccccc1)NC(=O)Nc1ccc(F)cc1 | > 80% | 33% | 0.0021 min⁻¹ |  |  |  |
